Data as given in ChEMBL document CHEMBL4431351, “1,2-Benzisoselenazol-3(2H)-one Derivatives As a New Class of Bacterial Urease Inhibitors” (J Med Chem, 2016).
Activity calls are given as the source filed them. The calls are words filed in the database; no cut-off is given here.

Assays:
[1] = tested on: Sporosarcina pasteurii; assay: Competitive inhibition of Sporosarcina pasteurii CCM 2056 urease using urea as substrate assessed as ammonia levels after 120 mins by Lineweaver-Burk plot analysis
Method in brief: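 Purified native S. pasteurii urease (113.5 pM final) preincubated with rising inhibitor levels in 3 mM phosphate buffer pH 7.5, 37°C, until equilibrium; urea 1–60 mM then added. Initial rates measured by phenol-hypochlorite ammonia read-out; mode and constants from Lineweaver-Burk plots using at least 5 inhibitor concentrations.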

[2] = target: T1, Urease subunit alpha/Urease subunit beta (Helicobacter pylori (strain ATCC 700392 / 26695) (Campylobacterpylori), UniProt P69996+P14916); assay: Inhibition of recombinant Helicobacter pylori urease expressed in Escherichia coli rosetta DE3 using urea as substrate assessed as transformed cell urea splitting activity preincubated for 2 hrs followed by substrate addition measured after 2 hrs by Berthelot assay
Method in brief: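 Induced, PBS-washed E. coli Rosetta pGEM::ureOP cells (1×10⁹ cfu/mL) held 2 h with inhibitor in 10 mM PBS. Urea then added to 5 mM. Ammonia in timed aliquots measured by Berthelot assay against an inhibitor-free reference. DMF effect checked. Three repeats.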

[3] = tested on: Sporosarcina pasteurii; assay: Reversible inhibition of Sporosarcina pasteurii CCM 2056 urease using urea as substrate assessed as ammonia levels after 120 mins by fast dilution assay
[4] = target: T1, Urease subunit alpha/Urease subunit beta; assay: Inhibition of urease in Helicobacter pylori J99 in Brucella broth using urea as substrate after 2 hrs by Berthelot assay; assay type: protein-complex assay
Method in brief: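 H. pylori J99 passaged on blood Columbia agar, microaerophilic, 37°C. Then grown 48 h in Brucella broth with 5% FBS and 1% IsoVitalex, spun once and resuspended in 10 mM PBS pH 7.2 without washing. About 1×10⁷ cfu/mL added to PBS with 5 mM urea and inhibitor. Berthelot ammonia read-out, triplicate.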

[5] = target: T1, Urease subunit alpha/Urease subunit beta; assay: Inhibition of urease in Helicobacter pylori J99 in Brucella broth using urea as substrate preincubated for 2 hrs followed by substrate addition measured after 2 hrs by Berthelot assay; assay type: protein-complex assay
Method in brief: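 Unwashed H. pylori J99 cells from 48 h Brucella broth culture (5% FBS, 1% IsoVitalex), resuspended in 10 mM PBS pH 7.2, about 1×10⁷ cfu/mL. Cells preincubated 2 h with inhibitor before 5 mM urea was added. Timed aliquots assayed by Berthelot method; three repeats.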

[6] = Steady state inhibition of Sporosarcina pasteurii CCM 2056 urease using urea as substrate assessed as inhibition constant for final enzyme conformation-inhibitor complex by measuring ammonia levels after 120 mins by phenol-hypochlorite method
Method in brief: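 S. pasteurii urease (113.5 pM final) added to stirred mixtures with 25 mM urea and varied inhibitor (water or DMF), 3 mM phosphate pH 7.5, 37°C. Ammonia sampled over 120 min by phenol-hypochlorite. Progress curves fitted to integrated slow-binding equation. Ki and Ki* derived using Km and Vmax of uninhibited enzyme.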

[7] = target: T1, Urease subunit alpha/Urease subunit beta; assay: Inhibition of recombinant Helicobacter pylori urease expressed in Escherichia coli rosetta DE3 using urea as substrate assessed as transformed cell urea splitting activity after 2 hrs by Berthelot assay
Method in brief: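 E. coli Rosetta pGEM::ureOP cells grown in LB with ampicillin at 37°C, induced with 0.75 mM IPTG and 0.75 mM Ni²⁺ for 24 h at 22°C, then washed thrice in PBS. Cells (1×10⁹ cfu/mL final) start the reaction in 10 mM PBS with 5 mM urea and inhibitor. Timed aliquots read by Berthelot; triplicate.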

T1 sequence (P69996 whole entry): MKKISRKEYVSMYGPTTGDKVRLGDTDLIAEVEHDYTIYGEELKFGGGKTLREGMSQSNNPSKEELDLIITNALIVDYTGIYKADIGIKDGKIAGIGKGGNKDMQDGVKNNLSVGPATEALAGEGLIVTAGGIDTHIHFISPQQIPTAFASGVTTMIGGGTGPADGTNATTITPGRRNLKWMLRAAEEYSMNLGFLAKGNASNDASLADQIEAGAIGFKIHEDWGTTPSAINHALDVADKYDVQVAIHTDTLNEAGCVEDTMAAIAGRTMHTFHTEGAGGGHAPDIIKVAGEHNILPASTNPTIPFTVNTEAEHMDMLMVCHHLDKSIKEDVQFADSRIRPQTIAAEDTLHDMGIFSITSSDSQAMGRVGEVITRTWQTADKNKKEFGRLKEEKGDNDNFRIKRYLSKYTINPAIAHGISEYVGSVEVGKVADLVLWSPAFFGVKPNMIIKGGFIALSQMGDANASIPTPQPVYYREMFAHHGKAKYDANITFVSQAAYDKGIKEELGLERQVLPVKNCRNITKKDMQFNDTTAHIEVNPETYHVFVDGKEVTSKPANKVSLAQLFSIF
T1 sequence (P14916 whole entry): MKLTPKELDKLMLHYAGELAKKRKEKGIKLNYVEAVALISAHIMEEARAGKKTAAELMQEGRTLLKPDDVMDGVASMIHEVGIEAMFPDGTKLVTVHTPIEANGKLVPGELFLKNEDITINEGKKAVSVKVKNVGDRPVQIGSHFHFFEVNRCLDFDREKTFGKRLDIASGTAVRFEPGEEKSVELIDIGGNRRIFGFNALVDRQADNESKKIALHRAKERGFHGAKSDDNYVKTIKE

With `O=C(Oc1ccccc1)c1ccccc1[Se][Se]c1ccccc1C(=O)Oc1ccccc1` the “competitive inhibition (qualitative call)” value [1] was “Active”, the IC50 [2] was “Not Active” and the “reversible inhibition (qualitative)” value [3] was “Active”. For the same compound, the IC50 [4] was “Not Active”, the IC50 [5] was “Not Active” and the Ki [6] was 528 nM. The IC50 [7] was “Not Active”.
